Converted amounts (≈) assume the structure as drawn.
Key:
Streptococcus pyogenes = assay: Antibacterial activity against Streptococcus pyogenes ATCC 19615 by microbroth dilution method; format: functional
CYP3A4 = CYP3A4 (Homo sapiens, UniProt P08684); assay: Inhibition of CYP3A4 (unknown origin) at 10 uM; format: ADME
In short: (§1)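 Each test compound was tested at a single concentration of 10 μM against CYP1A2, 2C8, 2C9, 2C19, 2D6 and 3A4. Results are reported as percent inhibition.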

Enterococcus faecium = assay: Antibacterial activity against Enterococcus faecium 19434 by microbroth dilution method; format: functional
CYP2D6 = CYP2D6 (Homo sapiens, UniProt P10635); assay: Inhibition of CYP2D6 (unknown origin) at 10 uM; format: ADME; in short: as §1
Staphylococcus aureus [1] = assay: Antibacterial activity against methicillin-resistant Staphylococcus aureus 1201984 by microbroth dilution method; format: functional
[2] = tested on: Staphylococcus epidermidis; assay: Antibacterial activity against Staphylococcus epidermidis ATCC 14990 by microbroth dilution method; format: functional
CYP2C19 = CYP2C19 (Homo sapiens, UniProt P33261); assay: Inhibition of CYP2C19 (unknown origin) at 10 uM; format: ADME; in short: as §1
Staphylococcus aureus [3] = assay: Antibacterial activity against Staphylococcus aureus ATCC 6538P by microbroth dilution method; format: functional
Streptococcus pneumoniae = assay: Antibacterial activity against Streptococcus pneumoniae 55143 by microbroth dilution method; format: functional
[4] = Solubility in pH 6.8 buffer; format: physicochemical
In short: (§2)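 Aqueous solubility was measured in buffers at pH 1.2 and pH 6.8 and reported in μg/mL.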

Enterococcus faecalis = assay: Antibacterial activity against Enterococcus faecalis ATCC 29212 by microbroth dilution method; format: functional
Staphylococcus aureus [5] = assay: Antibacterial activity against Staphylococcus aureus ATCC 29213 by microbroth dilution method; format: functional
[6] = Solubility in pH 1.2 buffer; format: physicochemical; in short: as §2
[7] = Metabolic stability in mouse liver microsomes assessed as parent compound remaining level; format: ADME, microsome
In short: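 Compound was incubated with mouse liver microsomes to assess phase I metabolism. Read-out is percent of parent compound remaining.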

CYP1A2 = biological target: T1, CYP1A2 (Homo sapiens, UniProt P05177); assay: Inhibition of CYP1A2 (unknown origin) at 10 uM; format: ADME; in short: as §1
T1 sequence (P05177 whole entry): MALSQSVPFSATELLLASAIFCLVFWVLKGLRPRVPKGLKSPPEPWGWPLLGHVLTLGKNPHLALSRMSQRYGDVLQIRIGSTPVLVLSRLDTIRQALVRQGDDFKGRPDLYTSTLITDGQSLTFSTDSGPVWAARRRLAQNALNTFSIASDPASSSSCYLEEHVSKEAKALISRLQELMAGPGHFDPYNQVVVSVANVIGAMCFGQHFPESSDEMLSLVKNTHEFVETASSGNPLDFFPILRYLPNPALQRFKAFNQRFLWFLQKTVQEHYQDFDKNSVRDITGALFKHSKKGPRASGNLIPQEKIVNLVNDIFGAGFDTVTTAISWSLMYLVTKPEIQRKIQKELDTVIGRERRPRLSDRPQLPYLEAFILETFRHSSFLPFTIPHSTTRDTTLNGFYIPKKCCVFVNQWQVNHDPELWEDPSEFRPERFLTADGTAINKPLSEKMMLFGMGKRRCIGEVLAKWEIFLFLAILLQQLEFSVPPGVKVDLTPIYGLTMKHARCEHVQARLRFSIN

Haemophilus influenzae = assay: Antibacterial activity against Haemophilus influenzae ATCC 49247 by microbroth dilution method; format: functional
Staphylococcus aureus [8] = assay: Antibacterial activity against linezolid-resistant Staphylococcus aureus by microbroth dilution method; format: functional
Staphylococcus aureus [9] = assay: Antibacterial activity against Staphylococcus aureus ATCC 33591 by microbroth dilution method; format: functional
CYP2C9 = CYP2C9 (Homo sapiens, UniProt P11712); assay: Inhibition of CYP2C9 (unknown origin) at 10 uM; format: ADME; in short: as §1
[10] = Lipophilicity, log D of the compound at pH 7.4; format: physicochemical; conditions: buffer
CYP2C8 = biological target: T2, CYP2C8 (Homo sapiens, UniProt P10632); assay: Inhibition of CYP2C8 (unknown origin) at 10 uM; format: ADME; in short: as §1
T2 sequence (P10632 whole entry): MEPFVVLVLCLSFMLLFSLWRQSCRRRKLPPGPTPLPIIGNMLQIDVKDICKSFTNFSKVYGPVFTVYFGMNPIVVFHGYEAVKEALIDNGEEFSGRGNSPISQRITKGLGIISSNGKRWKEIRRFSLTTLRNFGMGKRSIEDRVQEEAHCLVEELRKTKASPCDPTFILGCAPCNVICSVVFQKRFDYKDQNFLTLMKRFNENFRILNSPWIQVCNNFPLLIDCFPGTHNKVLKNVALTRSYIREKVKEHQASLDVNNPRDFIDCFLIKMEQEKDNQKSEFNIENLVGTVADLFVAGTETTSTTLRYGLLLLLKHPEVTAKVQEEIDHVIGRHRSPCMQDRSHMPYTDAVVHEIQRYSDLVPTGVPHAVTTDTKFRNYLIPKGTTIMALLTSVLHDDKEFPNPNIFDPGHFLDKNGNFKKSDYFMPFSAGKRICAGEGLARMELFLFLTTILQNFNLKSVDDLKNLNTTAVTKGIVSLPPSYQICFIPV

Sequence of CYP2C19 (P33261 whole entry): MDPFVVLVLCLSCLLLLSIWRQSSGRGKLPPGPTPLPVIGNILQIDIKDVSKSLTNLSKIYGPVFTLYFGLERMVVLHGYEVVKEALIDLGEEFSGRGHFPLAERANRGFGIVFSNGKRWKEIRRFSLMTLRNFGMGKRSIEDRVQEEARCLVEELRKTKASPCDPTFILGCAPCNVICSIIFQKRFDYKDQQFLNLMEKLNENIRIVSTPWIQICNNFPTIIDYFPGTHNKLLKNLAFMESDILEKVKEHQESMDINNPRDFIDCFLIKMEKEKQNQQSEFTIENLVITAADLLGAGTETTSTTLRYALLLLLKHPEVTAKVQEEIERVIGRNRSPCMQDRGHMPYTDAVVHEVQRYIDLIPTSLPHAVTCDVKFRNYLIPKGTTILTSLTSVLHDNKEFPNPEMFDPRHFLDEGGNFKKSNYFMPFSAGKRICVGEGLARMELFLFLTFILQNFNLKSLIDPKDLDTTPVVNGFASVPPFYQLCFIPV
Sequence of CYP2D6 (P10635 whole entry): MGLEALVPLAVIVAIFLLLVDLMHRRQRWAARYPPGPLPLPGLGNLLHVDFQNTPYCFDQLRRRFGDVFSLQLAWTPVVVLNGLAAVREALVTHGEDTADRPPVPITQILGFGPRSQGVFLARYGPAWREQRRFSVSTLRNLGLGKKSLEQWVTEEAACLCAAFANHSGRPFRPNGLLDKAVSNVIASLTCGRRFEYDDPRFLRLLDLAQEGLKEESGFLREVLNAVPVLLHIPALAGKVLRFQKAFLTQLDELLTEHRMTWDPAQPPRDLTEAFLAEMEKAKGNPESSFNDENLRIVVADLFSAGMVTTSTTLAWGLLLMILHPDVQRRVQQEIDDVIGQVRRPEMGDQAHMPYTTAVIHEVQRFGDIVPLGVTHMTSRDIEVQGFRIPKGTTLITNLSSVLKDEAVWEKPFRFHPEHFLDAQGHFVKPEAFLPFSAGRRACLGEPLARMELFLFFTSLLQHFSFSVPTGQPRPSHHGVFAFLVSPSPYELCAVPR
Sequence of CYP3A4 (P08684 whole entry): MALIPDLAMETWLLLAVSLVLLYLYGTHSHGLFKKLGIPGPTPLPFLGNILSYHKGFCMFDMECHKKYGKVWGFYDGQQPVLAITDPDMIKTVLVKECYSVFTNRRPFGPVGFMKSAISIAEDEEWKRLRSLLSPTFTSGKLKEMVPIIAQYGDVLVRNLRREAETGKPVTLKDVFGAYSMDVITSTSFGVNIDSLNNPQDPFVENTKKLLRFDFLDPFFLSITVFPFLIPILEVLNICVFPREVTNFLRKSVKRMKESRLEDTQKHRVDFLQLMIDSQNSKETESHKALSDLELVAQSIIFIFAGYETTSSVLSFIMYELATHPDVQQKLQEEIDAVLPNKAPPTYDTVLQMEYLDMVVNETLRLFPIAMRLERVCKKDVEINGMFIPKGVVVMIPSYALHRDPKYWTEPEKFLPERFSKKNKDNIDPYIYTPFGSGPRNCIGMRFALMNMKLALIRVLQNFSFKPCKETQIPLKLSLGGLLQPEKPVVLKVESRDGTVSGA
Sequence of CYP2C9 (P11712 whole entry): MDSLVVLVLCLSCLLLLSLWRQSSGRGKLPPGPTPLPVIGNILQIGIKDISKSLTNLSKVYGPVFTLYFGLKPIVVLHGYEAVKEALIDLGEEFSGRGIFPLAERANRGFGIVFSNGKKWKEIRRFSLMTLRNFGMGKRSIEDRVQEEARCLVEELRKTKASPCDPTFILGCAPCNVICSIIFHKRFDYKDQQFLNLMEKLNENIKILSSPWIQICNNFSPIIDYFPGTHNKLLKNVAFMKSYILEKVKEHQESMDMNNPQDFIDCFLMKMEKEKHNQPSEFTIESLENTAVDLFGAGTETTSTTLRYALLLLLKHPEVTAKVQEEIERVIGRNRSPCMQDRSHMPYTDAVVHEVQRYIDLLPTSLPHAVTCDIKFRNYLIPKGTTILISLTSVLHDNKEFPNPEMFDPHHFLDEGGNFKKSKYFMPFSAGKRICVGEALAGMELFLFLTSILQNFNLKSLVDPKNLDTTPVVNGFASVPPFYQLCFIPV

| SMILES | MIC (Streptococcus pyogenes) [µg/mL] | inhibition at 10 µM (CYP3A4) [%] | MIC (Enterococcus faecium) [µg/mL] | inhibition at 10 µM (CYP2D6) [%] | MIC (Staphylococcus aureus [1]) [µg/mL] | MIC [2] [µg/mL] | inhibition at 10 µM (CYP2C19) [%] | MIC (Staphylococcus aureus [3]) [µg/mL] | MIC (Streptococcus pneumoniae) [µg/mL] | solubility [4] [µg/mL] | MIC (Enterococcus faecalis) [µg/mL] | MIC (Staphylococcus aureus [5]) [µg/mL] | solubility [6] [µg/mL] | Stability [7] [%] | inhibition at 10 µM (CYP1A2) [%] | MIC (Haemophilus influenzae) [µg/mL] | MIC (Staphylococcus aureus [8]) [µg/mL] | MIC (Staphylococcus aureus [9]) [µg/mL] | inhibition at 10 µM (CYP2C9) [%] | logD [10] | other results |
| --- | --- | --- | --- | --- | --- | --- | --- | --- | --- | --- | --- | --- | --- | --- | --- | --- | --- | --- | --- | --- | --- |
| O=C1COc2ccc(-c3ccc(N4C[C@H](CO)OC4=O)cc3F)cc2N1 | < 0.06 | 0 | < 0.06 | 4 | 0.5 (≈ 1.4 µM) | < 0.06 | 29 | < 0.06 | < 0.06 | 5.2 (≈ 14.5 µM) | < 0.06 | 0.125 (≈ 0.349 µM) | 4.4 (≈ 12.3 µM) | 113 | 4 | 0.5 (≈ 1.4 µM) | 1 (≈ 2.79 µM) | 0.5 (≈ 1.4 µM) | 12 | 1.9 | inhibition at 10 µM (CYP2C8): 0% |
| CC(=O)NC[C@H]1CN(c2ccc(-c3ccc4c(c3)NC(=O)CO4)c(F)c2)C(=O)O1 | 0.06 (≈ 0.15 µM) | 0 | 0.03 (≈ 0.0751 µM) | 10 | 0.5 (≈ 1.25 µM) | 0.06 (≈ 0.15 µM) | 20 | 0.125 (≈ 0.313 µM) | 0.06 (≈ 0.15 µM) | 15 (≈ 37.6 µM) | 0.03 (≈ 0.0751 µM) | 0.125 (≈ 0.313 µM) | 22 (≈ 55.1 µM) | 84 | 6 | 0.25 (≈ 0.626 µM) | 1 (≈ 2.5 µM) | 0.5 (≈ 1.25 µM) | 13 | 1.9 | inhibition at 10 µM (CYP2C8): 12% |

Reference: ChEMBL document CHEMBL4130562, “Design, Synthesis, and Antibacterial Evaluation of Oxazolidinones with Fused Heterocyclic C-Ring Substructure” (ACS Med Chem Lett, 2017)
